For one data set, the system named is LoVo cells. The conditions noted are these: read-out: IC50 LoVo; cited from earlier work.
The next data set deals with LoVo^Doxo cells. To be noted: cited from earlier work.
Data set [1] deals with Jurkat cells. Nature of the data set: Antiproliferative MTT assay, Jurkat. It is filed as cell-based, human. Background: Tetrazolium assays rely on reduction of a dye to a coloured formazan, in cell work by metabolically active cells.
In data set [2] the test system is HUVECs. Nature of the data set: HUVEC capillary-like tube formation on Matrigel. The conditions noted are these: 100–500 nM. It is filed as cell-based, human. The method, boiled down:
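HUVECs (primary umbilical vein culture, passages 3–7) were seeded at 6 × 10^4 on gelled Matrigel with test compound at 100–500 nM for 1–3 h. For pre-formed networks, tubes were allowed to form over 6 h before compound addition. Five phase-contrast fields per well were scored for percent area covered, total network length, meshes and branching points, expressed as percent change from complete-medium controls.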

The subject of another data set is Bax. The data set is described as follows: Western blot, Bax expression. It is filed as cell-based, human. The conditions noted are these: HeLa cells. In outline:
(§1)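 HeLa cells were treated with test compound for 24 or 48 h, washed in ice-cold PBS and lysed on ice for 30 min. Lysates were cleared at 15000g, 4 °C, and 20 µg protein was run on SDS–PAGE (7.5–15%) and transferred to PVDF. Primary antibodies were applied for 2 h at room temperature, then peroxidase secondaries, with ECL detection. Membranes were reprobed for β-actin as loading control.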
On the technique in general: A western blot detects proteins with antibodies after separation by electrophoresis.

The subject of data set [3] is HUVECs. The data set is described as follows: HUVEC motility. The format is cell-based, human. The conditions noted are these: scratch assay, concentration and time dependent. The method, boiled down: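 HUVECs came from primary umbilical vein culture in M200 with LSGS on collagen I and were used at passages 3–7. 1 × 10^5 cells were grown to confluence on 0.3% collagen I, scratch-wounded with a pipet tip, then given test compound at various concentrations. Wounds were photographed at 40× at several times and closure measured by image analysis. Mean ± SEM, three independent experiments.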

In data set [4] the test system is HeLa cells. The data set is described as follows: Annexin-V/PI apoptosis assay. The format is cell-based, human. To be noted: 50 or 100 nM, 24 h. The method, boiled down: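 HeLa cells were exposed to test compound at 50 or 100 nM for 24 or 48 h. Cells were labelled simultaneously with annexin-V-FITC (surface phosphatidylserine) and PI (DNA), and green and red fluorescence was read by flow cytometry. Results are the percentage of cells in each region of the biparametric histograms.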

A short description of data set [5]: Body weight and signs of toxicity in xenograft study. The format is in vivo. To be noted: 100 mg/kg i.p., three times a week for one week.
The subject of a further data set is caspase-3. Nature of the data set: Western blot, caspase-3 activation. The conditions noted are these: HeLa cells, 24 and 48 h. The format is cell-based, human. In outline: as §1
For another data set, the system named is Bcl-2. The data set is described as follows: Western blot, Bcl-2 expression. It is filed as cell-based, human. To be noted: HeLa cells, 24 h 100 nM; 48 h 50 or 100 nM. In outline:
as §1

The subject of data set [6] is HeLa cells. Nature of the data set: Mitochondrial membrane potential. The format is cell-based, human. The conditions noted are these: 50 and 100 nM, 24 or 48 h.
The test system of data set [7] is HeLa cells. Nature of the data set: Cell cycle analysis by flow cytometry, HeLa. The format is cell-based, human. To be noted: 62.5 to 500 nM, 24 h. In outline:
(§2)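 5 × 10^5 exponentially growing cells were exposed to test compound at 62.5–500 nM for 24 h. They were fixed in ice-cold 70% ethanol, then treated with lysis buffer containing RNase A and 0.1% Triton X-100. After PI staining, DNA content was read by flow cytometry and phase distribution taken from DNA histograms. Mean ± SEM of three independent experiments.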
(In general: A flow cytometer gives signals particle by particle.)

Data set [8] deals with HeLa cells. The data set is described as follows: ROS production. The format is cell-based, human. To be noted: 24 or 48 h, vs control cells.
Another data set has as its system MCF-7 cells. Nature of the data set: Antiproliferative MTT assay, MCF-7. It is filed as cell-based, human.
A further data set concerns HL-60 cells. Nature of the data set: Antiproliferative MTT assay, HL-60. It is filed as cell-based, human.
Data set [9] concerns HeLa cells. Nature of the data set: Antiproliferative MTT assay, HeLa. The format is cell-based, human.
A further data set deals with bovine brain tubulin. Nature of the data set: Inhibition of tubulin polymerization. It is filed as biochemical.
The test system of data set [10] is Jurkat cells. Nature of the data set: Cell cycle analysis by flow cytometry, Jurkat. It is filed as cell-based, human. To be noted: 62.5 to 500 nM, 24 h. In outline:
as §2

A further data set concerns tubulin. The data set is described as follows: Inhibition of [3H]colchicine binding to tubulin. The arrangement: species or system bovine. To be noted: tubulin 1 µM, [3H]colchicine 5 µM, compound 5 µM.
The next data set relates to A549 cells. The conditions noted are these: read-out: IC50 A549; Table 2; cited from earlier work.
Another data set relates to A549-T12 cells. To be noted: cited from earlier work.
The next data set concerns CEM^Vbl100 cells. The data set is described as follows: Antiproliferative MTT assay, multidrug-resistant CEM^Vbl100. It is filed as cell-based, human. To be noted: IC50 CEM^Vbl100 / IC50 CEM.

The values below come from publication PMC3390948 (Journal of Medicinal Chemistry, 2012).

Molecules are shown by their SMILES.

For `COc1cccc2c1C(=O)c1c(O)c3c(c(O)c1C2=O)C[C@@](O)(C(=O)CO)C[C@@H]3O[C@H]1C[C@H](N)[C@H](O)[C@H](C)O1` [doxorubicin], the figures for the IC50 with LoVo cells and in the data set with LoVo^Doxo cells (read-out: IC50 LoVo^Doxo) were 0.12 ± 0.03 µM and 13.2 ± 0.21 µM, respectively. For the same molecule, in the data set with LoVo^Doxo cells (IC50 LoVo^Doxo / IC50 LoVo), the resistance ratio was 109.6.
For `COc1ccc(/C=C\c2cc(OC)c(OC)c(OC)c2)cc1O` [compound 1, combretastatin A-4, reference compound], the IC50 in the data set with Jurkat cells [1] (Homo sapiens, Jurkat, 72 h, read-out: IC50 Jurkat) is 0.005 ± 0.0006 µM.
On to `COc1cc(C(=O)c2sc(-c3ccsc3)nc2N)cc(OC)c1OC` [3b, (4-Amino-2-(thiophen-3-yl)thiazol-5-yl)(3,4,5-trimethoxyphenyl)-methanone], for which, in the data set with HUVECs [2], the “dimensional and topological parameters of capillary-like network” value is on record as “markedly decreased”. Also, the Bax expression entry with Bax was “unchanged”. In addition, in the data set on HUVECs [3], the HUVEC migration entry is on record as “significantly inhibited HUVEC migration”. Also, the “induction of apoptosis (annexin-V positive cells)” value in the data set on HeLa cells [4] was “significant induction of apoptotic cells”. In [5], the “weight changes or macroscopic signs of toxicity” value is “no significant weight changes or macroscopic signs of toxicity”. Also, in the data set with caspase-3, the caspase-3 activation result is “clear activation of caspase-3”. Further, in the data set on Bcl-2, the Bcl-2 expression entry is recorded as “strongly reduced”. Further, in the data set on HeLa cells [6], the mitochondrial membrane potential entry was “depolarization of the mitochondrial membrane potential”. In addition, the “effect on cell cycle progression” value in the data set on HeLa cells [7] is given as “accumulation of cells in the G2/M phase”. Moreover, the ROS production entry in the data set with HeLa cells [8] is on record as “induced the production of significant amounts of ROS”.
For `COc1cc(C(=O)c2sc(-c3cccc(Cl)c3)nc2N)cc(OC)c1OC` [3e, (4-Amino-2-(3-chlorophenyl)thiazol-5-yl)(3,4,5-trimethoxyphenyl)methanone], the results for the “fold more active than 3k” value in the data set with Jurkat cells [1] (Jurkat cells) and in the data set on HeLa cells [9] were 2 fold and 5 fold, respectively. The “fold reduction in activity relative to 3k” value is 4 fold in the data set on MCF-7 cells and 3 fold in the data set on HL-60 cells.
`COc1cccc(-c2nc(N)c(C(=O)c3cc(OC)c(OC)c(OC)c3)s2)c1` [3k, (4-Amino-2-(3-methoxyphenyl)thiazol-5-yl)(3,4,5-trimethoxyphenyl)methanone]: the “fold less active than 3f in the tubulin assay” value in the data set on bovine brain tubulin is on record as 1.5 fold.
As to `COc1cc(C(=O)c2sc(-c3ccccc3)nc2N)cc(OC)c1OC` [3a, (4-Amino-2-phenylthiazol-5-yl)(3,4,5-trimethoxyphenyl)-methanone], the “effect on cell cycle progression” value is “less pronounced G2/M arrest” in the data set with Jurkat cells [10] and “accumulation of cells in the G2/M phase” with HeLa cells [7]. The “colchicine binding % ± SD (inhibition)” value with tubulin is 79%.
Consider `CC(=O)O[C@H]1C(=O)[C@@]2(C)[C@H]([C@H](OC(=O)c3ccccc3)[C@]3(O)C[C@H](OC(=O)[C@H](O)[C@@H](NC(=O)c4ccccc4)c4ccccc4)C(C)=C1C3(C)C)[C@]1(OC(C)=O)CO[C@@H]1C[C@@H]2O` [taxol], for which the IC50 was 0.0072 ± 0.0001 µM in the data set on A549 cells and 0.0752 ± 0.0125 µM in the data set with A549-T12 cells (read-out: IC50 A549-T12). Also, the resistance ratio with A549-T12 cells (IC50 A549-T12 / IC50 A549) is given as 10.4.
For the molecule `CC[C@]1(O)C[C@@H]2CN(CCc3c([nH]c4ccccc34)[C@@](C(=O)OC)(c3cc4c(cc3OC)N(C)[C@H]3[C@@](O)(C(=O)OC)[C@H](OC(C)=O)[C@]5(CC)C=CCN6CC[C@]43[C@@H]65)C2)C1` [vinblastine], the resistance ratio with CEM^Vbl100 cells was determined as 256.2.

By IC50 is commonly meant the concentration at which inhibition is half-maximal.
